Screening results: PubChem, several laboratories
T cruzi repl: inhibitors of intracellular T. cruzi growth, primary screen, luminescence, NIH3T3 host cells; T. cruzi beta-gal in NIH3T3, 90 h; inhibition, % (test concentration not listed); hit rate 1.4% among 300,000; AID 1885, 2009;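 active = mean inhibition across valid replicates above about 55%, limit read from the data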;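 note: signal also drops with host cell toxicity which is not excluded here; 0% = plate median of DMSO wells and 100% = zero luminescence signal; higher percent means less beta-gal luminescence so fewer parasites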
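System: Mouse NIH/3T3 fibroblasts infected with β-gal-expressing T. cruzi Tulahuen C4 | Quantity: NIH/3T3 cells, 5,000 per well | Reagent: 5000 reporter trypomastigotes per well | Dosing: Compound pinned at 50 nL/well, DMSO | Schedule: 3 h host attachment, then at least 90 h co-culture | Detection: GalScreen luminescence, 60 min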
NR3A LBD binder: binders of NR3A ligand-binding domain, primary screen, biophysical, differential scanning fluorimetry, uHTS; AID 1259313, 2017; NR3A LBD differential scanning fluorimetry, Tm shift; 0% = protein alone, 100% = glycine-bound protein; hit rate 2.5% among 340,000; Glutamate receptor ionotropic, NMDA 3A (GRIN3A) ligand-binding domain; Tm shift relative to glycine control, % at 25 µM;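 active = melting temperature shift of at least 10% of the positive control shift, at one fixed dose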
Beta apoptosis: inhibitors of cytokine-induced beta cell apoptosis, primary screen, luminescence. INS-1E cytokine-induced death, ATP luminescence, 48 h; percent of positive-control rescue, neutral wells zero. protection from apoptosis, % (no concentration beside the values). hit rate 0.8% among 300,000. AID 435005, 2010;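 active = Every replicate reaches about 75%, or at least half do and their mean reaches it too, limit read from the data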;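 note: 0% = cytokine-treated negative control wells and 100% = positive control rescue; higher means more ATP so stronger rescue from cytokine killing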
CHOP inhibitor: inhibitors of CHOP promoter induction, primary screen, cell-based, unfolded protein response, luciferase reporter; CHO-K1 CHOP-promoter luciferase, tunicamycin-induced, 15-18 h; inhibition, % at 10 µM; hit rate 3.8% among 220,000; AID 2732, 2010;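 active = compounds that reduced the stress-induced luciferase reporter signal by more than about 70% of percent inhibition, limit read from the data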;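 note: 0% = tunicamycin plus vehicle and 100% = wells without tunicamycin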
PREPL inhibitor: PREPL enzyme inhibitors, primary screen, biochemical, fluorescence polarization. recombinant PREPL, fluorescence polarization activity-based probe. hit rate 0.68% among 320,000. AID 2751, 2010. Prolyl endopeptidase-like (Homo sapiens), Q4J6C6. inhibition, % at 5.96 µM; in the data active = inhibition above about 43%;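 note: 0% = enzyme with DMSO and 100% = wells lacking enzyme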
Target sequence (Q4J6C6 whole entry, looked up): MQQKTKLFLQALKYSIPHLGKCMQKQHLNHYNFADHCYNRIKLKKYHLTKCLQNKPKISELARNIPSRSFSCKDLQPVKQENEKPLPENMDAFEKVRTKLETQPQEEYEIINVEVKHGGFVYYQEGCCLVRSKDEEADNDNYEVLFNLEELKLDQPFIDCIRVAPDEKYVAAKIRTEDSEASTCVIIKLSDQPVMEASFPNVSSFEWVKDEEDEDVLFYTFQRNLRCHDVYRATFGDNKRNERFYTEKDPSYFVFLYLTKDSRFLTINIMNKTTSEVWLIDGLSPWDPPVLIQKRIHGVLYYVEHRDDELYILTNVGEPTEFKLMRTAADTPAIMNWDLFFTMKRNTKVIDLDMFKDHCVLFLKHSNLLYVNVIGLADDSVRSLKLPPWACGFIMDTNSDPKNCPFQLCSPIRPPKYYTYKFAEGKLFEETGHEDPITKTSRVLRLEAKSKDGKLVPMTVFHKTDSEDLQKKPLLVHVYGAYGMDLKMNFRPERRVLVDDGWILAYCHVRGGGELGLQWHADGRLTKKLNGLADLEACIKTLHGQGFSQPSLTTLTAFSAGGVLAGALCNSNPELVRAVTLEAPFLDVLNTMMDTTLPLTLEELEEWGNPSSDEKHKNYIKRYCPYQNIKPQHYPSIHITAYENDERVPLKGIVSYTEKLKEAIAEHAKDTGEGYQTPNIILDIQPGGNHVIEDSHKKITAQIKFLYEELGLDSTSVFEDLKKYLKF
CSC inhib: cancer stem cell viability inhibitors, primary screen, luminescence | cancer stem cell-like cells viability | inhibition, % at 7.5 µM | hit rate 1.1% among 300,000; in the data active = inhibition above about 75%; tested in HMLE shEcad cells
An asterisk follows results filed as active; ? = inconclusive; nt = no result given. Shown are actives, neighbours in structure and some others; about 6.7% of the full set was active somewhere.

SMILES	T cruzi repl	NR3A LBD binder	Beta apoptosis	CHOP inhibitor	PREPL inhibitor	CSC inhib
CC1/C(=C\c2ccc(Cl)cc2)C(=O)C2CC1C2(C)C (stereo unspecified)	-10	6	1	76*	-10	-9
CCN(c1ccccc1)S(=O)(=O)c1ccc(Cl)c(NC(=O)CN(C)C2CCN(C)CC2)c1	56*	-2	11	21	-18	-4
Cc1[nH]c2ccc(F)cc2c1CCN(Cc1cccnc1)C(=S)Nc1ccccc1	60*	-4	-6	11	11	-2
COc1cc(/C=C2\SC(=O)N(c3ccc(Cl)cc3)C2=O)cc([N+](=O)[O-])c1O	nt	14*	nt	105*	nt	nt
CCOc1ccc(S(=O)(=O)Nc2nc3ccccc3nc2Nc2ccc(N3CCOCC3)cc2)cc1	39	15*	7	23	17	21
Cc1cc(C)nc(NC(=O)c2ccc(COc3ccccc3Cl)cc2)c1	-10	4	9	9	-7	99*
Cc1ccc(/C=N/NC(=O)c2c[nH]c3ccccc23)o1	5	17*	4	-48	4	-13
NC(=O)CSc1nnc(COc2ccc3ccccc3c2)o1	-1	3	nt	nt	nt	nt
OCCCNc1c2ccccc2nc2ccccc12	70*	nt	109*	nt	5	32
Cc1cc(NC(=O)Cn2nnc(-c3ccccc3N)n2)no1	-4	26*	-14	4	2	-9
CC(C)n1nc(C(=O)Nc2cccc(S(=O)(=O)N3CCOCC3)c2)c2ccccc2c1=O	nt	2	2	nt	4	nt
Cc1nnc(-c2cnn(C)c2N)n1CCCN1CCOCC1	-3	0	0	-7	3	0
CC(C)C[C@H](NC(=O)c1nc[nH]c1C(=O)N[C@@H](CC(C)C)C(=O)OC(C)(C)C)C(=O)OC(C)(C)C	35	-8	72	28	15	-1
O=S(=O)(NCC(c1cccs1)N1CCc2ccccc2C1)c1ccccc1 (stereo unspecified)	19	14*	nt	nt	-66	-9
CC1=C(C(=O)N2CCCC(N3CCN(c4ccccc4F)CC3)C2)OCCO1 (stereo unspecified)	-6	-1	7	nt	12	2
O=C(O)CNC(=O)c1ccccc1NC(=O)c1ccco1	nt	1	-14	-2	-4	-7
Cc1nc(NC(=O)/C=C/c2ccccc2)sc1C(=O)Nc1cccc(Cl)c1	8	32*	7	56	10	33
Cc1noc(C)c1NC(=O)Nc1ccc2c(c1)CC(=O)N([C@H](C)CO)C[C@@H](C)[C@H](CN(C)CC1CCCCC1)O2	nt	5	-8	nt	0	-23
O=C(CCCc1ccccc1)N=C1SC2CS(=O)(=O)CC2N1c1ccccc1F (stereo unspecified)	11	-6	-13	nt	2	-7
CC(C)(C)OC(=O)C[C@H]1C/C=C\C[C@@H](CC(=O)NCCO)C(=O)NC[C@@H](c2ccccc2)OC1=O	nt	-4	1	nt	2	-9
N=c1oc2ccc3ccccc3c2cc1C(N)=S	3	4	-7	55	10	2
COC(=O)c1cncc(C)c1	-8	0	0	4	3	-9
COc1ccc(NC(=O)CN(C)C(=O)C2(c3ccccc3)CCCC2)cc1	nt	-2	27	nt	9	8
CS(=O)(=O)c1ccc2nc(NC(=O)Nc3ccc(Cl)cc3)sc2c1	-1	28*	5	33	0	nt
CC(=O)NC(c1ccc(Cl)cc1Cl)c1ccc2cccnc2c1O (stereo unspecified)	62*	-2	-6	nt	nt	-18
SMILES	T cruzi repl	NR3A LBD binder	Beta apoptosis	CHOP inhibitor	PREPL inhibitor	CSC inhib
C=CCNC(=O)c1onc(CSc2cccc(C)c2)c1C(=O)O	0	13*	2	27	9	23
Cc1ccc(N2CC(C(=O)Nc3c(C)n(C)n(-c4ccccc4)c3=O)CC2=O)cc1 (stereo unspecified)	3	0	-8	-9	0	-1
Cc1[nH]nc(-c2ccc(O)cc2O)c1Oc1ccccc1	-7	32*	1	20	7	51
CC(=O)N1CC(C)Oc2ccc(S(=O)(=O)NC(CC(=O)O)c3cc(C)ccc3C)cc21 (stereo unspecified)	-24	-1	-3	nt	4	-12
Cc1ccc2oc(=O)n(CCOc3ccccc3Cl)c2c1	-2	-1	0	93*	-29	8
O=C(N/N=C/c1ccc([N+](=O)[O-])s1)c1ccccc1	48	-9	-1	-11	19	nt
COc1cc(C=Nc2cccc(C)c2)c(O)c([N+](=O)[O-])c1	47	-6	0	65	7	-6
COc1cccc(-n2c(SCC(=O)N3CCc4ccccc43)nnc2-c2c[nH]c3ccccc23)c1	-31	1	69	90*	5	37
COc1ccccc1-c1cn[nH]c1-c1ccc(OCc2ccc(F)cc2)cc1O	23	7	8	12	11	?
CC(C)[C@H](NC(=O)N1c2ccccc2NC(=O)[C@@H]1C(C)C)C(=O)N1CCC[C@H]1C(=O)O	4	1	-8	nt	0	-17
Cn1nc(C(C)(C)C)cc1C(=O)NCc1ccc2c(c1)OCO2	18	0	117*	nt	4	-10
CCOc1ccc(CN2CCN(Cc3cccc4c3OCO4)CC2CCO)cc1 (stereo unspecified)	97*	-1	nt	12	4	4
CC(C)[C@H](Nc1nc(-c2ccccc2)nc2c1oc1ccccc12)C(=O)O	-6	6	2	28	4	5
COc1ccc(C(=O)/C=C/Sc2nc3ccccc3o2)cc1	-3	-12	34	82*	-6	-7
CSc1ccc(NC(=O)Nc2cccn(Cc3ccccc3F)c2=O)cc1	59*	-4	2	59	21	6
COC(=O)CSc1nnc2n1C(C)(C)Cc1ccccc1-2	6	0	nt	19	-3	-13
Cn1c(=O)c2c(nc(NC3CCCCC3)n2CC(=O)C23CC4CC(CC(C4)C2)C3)n(C)c1=O	5	-9	31	81*	11	nt
CCOC(=O)C1=C(C)n2c(s/c(=C/c3cccc([N+](=O)[O-])c3)c2=O)=NC1c1ccc(O)c(OC)c1 (stereo unspecified)	70*	-4	19	30	16	-5
CCOC(=O)C(NCCOC)(NC(C)=O)C(F)(F)F (stereo unspecified)	10	-2	2	11	-6	0
Cc1nc(Nc2ccccc2)c2oc3ccc(Cl)cc3c2n1	15	16*	13	nt	0	-1
C[N+](C)(C)C[C@H](O)CC(=O)[O-]	-21	-2	0	nt	-2	-10
